In ChEMBL document CHEMBL1138950, “Benzimidazole derivatives bearing substituted biphenyls as hepatitis C virus NS5B RNA-dependent RNA polymerase inhibitors: structure-activity relationship studies and identification of a potent and highly selective inhibitor JTK-109” (J Med Chem, 2006):

Legend:
Cytochrome P450 3A4 = Cytochrome P450 3A4 (Homo sapiens, UniProt P08684); assay: Induction of CYP450 3A4; format: ADME
[1] = molecular target: T1, RNA-directed RNA polymerase (Hepacivirus hominis, UniProt O39930); assay: Inhibition of HCV 2a NS5B RNA dependent RNA polymerase; set-up: species or system Hepatitis C virus subtype 2a
T1 sequence (O39930 whole entry): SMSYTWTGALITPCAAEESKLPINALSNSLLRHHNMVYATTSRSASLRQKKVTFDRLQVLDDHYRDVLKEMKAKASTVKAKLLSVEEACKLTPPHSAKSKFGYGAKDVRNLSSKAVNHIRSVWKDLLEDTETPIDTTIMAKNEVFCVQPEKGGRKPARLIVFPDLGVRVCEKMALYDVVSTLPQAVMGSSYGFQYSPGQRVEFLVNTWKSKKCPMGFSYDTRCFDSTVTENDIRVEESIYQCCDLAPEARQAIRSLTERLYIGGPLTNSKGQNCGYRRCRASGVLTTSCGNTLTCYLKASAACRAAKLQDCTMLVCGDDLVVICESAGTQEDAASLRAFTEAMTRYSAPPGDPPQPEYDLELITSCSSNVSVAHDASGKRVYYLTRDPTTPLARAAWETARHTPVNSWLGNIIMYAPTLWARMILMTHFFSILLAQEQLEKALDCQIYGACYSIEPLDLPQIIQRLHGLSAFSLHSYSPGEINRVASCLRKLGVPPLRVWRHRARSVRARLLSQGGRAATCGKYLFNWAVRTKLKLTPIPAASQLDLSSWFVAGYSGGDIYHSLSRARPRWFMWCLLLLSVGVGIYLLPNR
In short: (§1)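 IC50 from the mean of four independent experiments; standard deviations within 30% of the mean.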

Cytochrome P450 2C9 = Cytochrome P450 2C9 (Homo sapiens, UniProt P11712); assay: Induction of CYP450 2C9; format: ADME
Chain of Cytochrome P450 2C9 (P11712 whole entry): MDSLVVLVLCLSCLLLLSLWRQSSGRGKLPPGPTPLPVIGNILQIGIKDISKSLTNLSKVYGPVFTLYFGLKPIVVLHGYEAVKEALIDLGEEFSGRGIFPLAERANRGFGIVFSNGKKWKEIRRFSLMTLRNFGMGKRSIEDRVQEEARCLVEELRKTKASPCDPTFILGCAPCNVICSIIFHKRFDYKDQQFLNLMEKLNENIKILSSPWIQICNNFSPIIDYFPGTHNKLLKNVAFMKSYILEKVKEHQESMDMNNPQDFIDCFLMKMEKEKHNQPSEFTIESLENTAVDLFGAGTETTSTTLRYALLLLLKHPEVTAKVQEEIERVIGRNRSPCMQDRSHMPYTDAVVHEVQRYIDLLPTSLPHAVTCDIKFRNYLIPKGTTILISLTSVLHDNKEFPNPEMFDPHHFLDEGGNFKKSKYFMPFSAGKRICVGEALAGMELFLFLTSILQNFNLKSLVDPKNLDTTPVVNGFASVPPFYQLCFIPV

[2] = Oral bioavailability in rat at 10 mg/kg; format: ADME, organism-based; conditions: in vivo
[3] = Plasma concentration in rat at 30 mg/kg, po after 1 hr; format: ADME, organism-based; set-up: dose 30 mg/kg, route oral
In short: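 Rats dosed orally at 30 mg/kg; plasma sampled at 1 and 2 h; n = 2 or 3.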

DNA polymerase beta = DNA polymerase beta (Homo sapiens, UniProt P06746); assay: Inhibition of DNA polymerase beta
[4] = molecular target: T2, DNA polymerase subunit gamma-1 (Homo sapiens, UniProt P54098); assay: Inhibition of DNA polymerase gamma
T2 sequence (P54098 whole entry): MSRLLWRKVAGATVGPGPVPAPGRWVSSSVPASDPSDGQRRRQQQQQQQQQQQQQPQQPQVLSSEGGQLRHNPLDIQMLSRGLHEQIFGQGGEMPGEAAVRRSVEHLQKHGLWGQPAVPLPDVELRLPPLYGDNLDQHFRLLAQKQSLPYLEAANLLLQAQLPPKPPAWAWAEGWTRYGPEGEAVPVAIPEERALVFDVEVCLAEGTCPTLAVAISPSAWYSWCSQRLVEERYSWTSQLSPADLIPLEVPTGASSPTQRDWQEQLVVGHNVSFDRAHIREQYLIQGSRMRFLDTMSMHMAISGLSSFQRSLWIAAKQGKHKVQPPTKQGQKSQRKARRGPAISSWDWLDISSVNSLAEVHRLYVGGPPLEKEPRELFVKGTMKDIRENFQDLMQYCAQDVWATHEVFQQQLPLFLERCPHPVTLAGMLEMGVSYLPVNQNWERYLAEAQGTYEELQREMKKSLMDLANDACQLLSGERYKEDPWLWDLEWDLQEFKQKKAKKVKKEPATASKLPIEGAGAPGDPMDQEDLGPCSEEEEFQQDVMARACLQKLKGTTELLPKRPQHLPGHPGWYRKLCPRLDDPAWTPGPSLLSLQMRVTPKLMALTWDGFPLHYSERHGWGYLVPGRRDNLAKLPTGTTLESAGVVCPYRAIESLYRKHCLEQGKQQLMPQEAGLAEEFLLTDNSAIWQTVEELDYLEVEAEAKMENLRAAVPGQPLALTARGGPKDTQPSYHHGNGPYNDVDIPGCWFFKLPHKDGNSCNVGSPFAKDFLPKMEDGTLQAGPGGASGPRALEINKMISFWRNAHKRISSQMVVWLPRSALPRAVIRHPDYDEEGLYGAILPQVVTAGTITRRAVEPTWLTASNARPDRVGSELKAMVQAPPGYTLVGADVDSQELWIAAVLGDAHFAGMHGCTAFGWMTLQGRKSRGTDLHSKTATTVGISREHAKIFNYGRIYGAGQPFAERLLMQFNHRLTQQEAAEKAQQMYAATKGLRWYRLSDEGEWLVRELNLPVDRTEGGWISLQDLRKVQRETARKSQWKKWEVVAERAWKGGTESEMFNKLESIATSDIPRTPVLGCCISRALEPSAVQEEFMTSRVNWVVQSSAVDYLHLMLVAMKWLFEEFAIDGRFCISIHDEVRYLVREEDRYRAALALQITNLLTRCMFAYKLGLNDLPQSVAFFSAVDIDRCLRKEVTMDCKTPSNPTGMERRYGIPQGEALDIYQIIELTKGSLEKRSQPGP

Cytochrome P450 2D6 = Cytochrome P450 2D6 (Homo sapiens, UniProt P10635); assay: Inhibition of CYP450 2D6; format: ADME
Chain of Cytochrome P450 2D6 (P10635 whole entry): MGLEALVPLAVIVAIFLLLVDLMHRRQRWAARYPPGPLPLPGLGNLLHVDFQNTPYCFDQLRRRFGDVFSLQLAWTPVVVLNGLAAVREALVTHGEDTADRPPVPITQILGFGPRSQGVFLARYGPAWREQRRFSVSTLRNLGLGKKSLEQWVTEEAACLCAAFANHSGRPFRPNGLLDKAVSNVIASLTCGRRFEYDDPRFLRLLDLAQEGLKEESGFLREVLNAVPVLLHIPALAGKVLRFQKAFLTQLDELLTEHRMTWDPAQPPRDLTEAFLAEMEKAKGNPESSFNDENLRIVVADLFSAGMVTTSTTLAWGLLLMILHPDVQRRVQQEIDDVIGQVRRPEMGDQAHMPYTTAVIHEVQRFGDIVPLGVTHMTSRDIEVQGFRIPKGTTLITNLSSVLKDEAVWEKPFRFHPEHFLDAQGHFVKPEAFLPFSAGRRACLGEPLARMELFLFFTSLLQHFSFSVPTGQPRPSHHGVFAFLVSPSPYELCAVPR

[5] = Therapeutic index, CC50 for viability of Huh5-2 cells/EC50 for inhibition of HCV subgenomic RNA replication; format: cell-based, Huh-5-2; conditions: human, read-out: Ratio CC50/EC50
[6] = Liver concentration in rat at 10 mg/kg, po after 2 hrs; format: ADME, organism-based; set-up: dose 10 mg/kg, route oral; conditions: read-out: Drug uptake
[7] = molecular target: T1, RNA-directed RNA polymerase; assay: Inhibition of HCV 1a NS5B RNA dependent RNA polymerase; set-up: species or system Hepatitis C virus subtype 1a; in short: as §1
Huh-5-2 = assay: Viability of Huh5-2 cells by MTT assay; format: functional; conditions: Homo sapiens

Chain of Cytochrome P450 3A4 (P08684 whole entry): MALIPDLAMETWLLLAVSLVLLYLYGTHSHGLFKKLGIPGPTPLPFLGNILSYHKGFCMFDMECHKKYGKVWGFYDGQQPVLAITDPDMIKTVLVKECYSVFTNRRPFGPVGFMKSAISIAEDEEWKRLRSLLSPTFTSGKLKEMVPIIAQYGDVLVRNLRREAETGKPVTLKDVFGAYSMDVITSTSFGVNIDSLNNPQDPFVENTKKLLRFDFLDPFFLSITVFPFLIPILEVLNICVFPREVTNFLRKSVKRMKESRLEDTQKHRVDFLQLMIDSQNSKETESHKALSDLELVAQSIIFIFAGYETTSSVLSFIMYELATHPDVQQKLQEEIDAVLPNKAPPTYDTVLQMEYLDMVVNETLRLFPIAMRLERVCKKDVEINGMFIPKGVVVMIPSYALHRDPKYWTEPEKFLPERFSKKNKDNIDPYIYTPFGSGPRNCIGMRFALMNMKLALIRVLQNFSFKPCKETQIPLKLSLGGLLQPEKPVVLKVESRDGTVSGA

Activity (Cytochrome P450 3A4): Not Active | IC50 [1]: 6.4 µM | Activity (Cytochrome P450 2C9): Not Active | bioavailability [2]: 36% | concentration at 1 h [3]: 4 µM | IC50 (DNA polymerase beta): > 10 µM | IC50 [4]: > 10 µM | Inhibition (Cytochrome P450 2D6): Not Active | concentration at 2 h [6]: 78.5 µM | IC50 [7]: 0.062 µM
SMILES: O=C(O)c1ccc2c(c1)nc(-c1ccc(OCc3cc(N4CCCC4=O)ccc3-c3ccc(Cl)cc3)cc1F)n2C1CCCCC1
selectivity ratio [5]: 78 | CC50 (Huh-5-2): 25 µM
